Results on 18 molecules are retold here after paper PMC3966491 (Chemical biology & drug design, 2013).

In series [1] the target is AKT1 (PKB alpha) (Homo sapiens, UniProt P31749). The series is described as follows: AKT1 in vitro kinase assay. It counts as biochemical. Summed up:
(§1)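 Z′-LYTE assay. Enzyme per 10 μL reaction: AKT1 0.34–7.65 ng, AKT2 1–40 ng, or AKT3 0.56–8.3 ng. Reaction contained 2 μM Ser/Thr 06 peptide, ATP at Km, 50 mM HEPES pH 7.5, 0.01% BRIJ-35, 10 mM MgCl2 and 1 mM EGTA. After 1 h, Development Reagent A (1:2048) protease cleaved non-phosphorylated peptide. Read-out was the coumarin 445 nm/fluorescein 520 nm emission ratio; curves were fitted.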

Series [2] deals with T1, IKBKB (IKK beta) (Homo sapiens, UniProt O14920).
T1 sequence (O14920 1-756): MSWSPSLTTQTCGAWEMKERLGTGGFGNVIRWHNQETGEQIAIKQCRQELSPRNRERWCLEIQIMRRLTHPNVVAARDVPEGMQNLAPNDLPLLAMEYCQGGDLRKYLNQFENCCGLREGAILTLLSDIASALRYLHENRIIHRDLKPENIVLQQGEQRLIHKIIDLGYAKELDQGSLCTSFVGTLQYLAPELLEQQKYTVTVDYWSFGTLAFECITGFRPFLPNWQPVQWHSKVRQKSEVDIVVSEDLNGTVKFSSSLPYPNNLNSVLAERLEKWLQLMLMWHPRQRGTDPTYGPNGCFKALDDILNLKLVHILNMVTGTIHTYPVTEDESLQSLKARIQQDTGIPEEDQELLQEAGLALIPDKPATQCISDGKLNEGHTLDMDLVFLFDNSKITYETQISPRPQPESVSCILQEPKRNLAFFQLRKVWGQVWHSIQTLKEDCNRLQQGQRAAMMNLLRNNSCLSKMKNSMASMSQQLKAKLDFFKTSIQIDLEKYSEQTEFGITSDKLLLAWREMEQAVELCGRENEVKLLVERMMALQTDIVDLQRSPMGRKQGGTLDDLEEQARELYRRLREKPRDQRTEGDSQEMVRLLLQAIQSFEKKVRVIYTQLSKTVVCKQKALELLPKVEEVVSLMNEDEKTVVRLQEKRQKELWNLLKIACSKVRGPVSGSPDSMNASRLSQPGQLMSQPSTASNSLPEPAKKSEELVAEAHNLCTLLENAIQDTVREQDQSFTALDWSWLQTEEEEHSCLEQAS
The series is described as follows: IKKβ. The format is biochemical. Conditions: for IKKβ in vitro kinase inhibition (in words): stated for IKKs. Summed up: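 Z′-LYTE format. Development used Reagent B (1:64) protease; read-out was the coumarin 445 nm/fluorescein 520 nm emission ratio. Where noted, IC50 was predicted from % inhibition at 10 μM test compound, mean of two experiments.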

Series [3] concerns the target T2, CHUK (IKK alpha) (Homo sapiens, UniProt O15111).
T2 sequence (O15111 1-745): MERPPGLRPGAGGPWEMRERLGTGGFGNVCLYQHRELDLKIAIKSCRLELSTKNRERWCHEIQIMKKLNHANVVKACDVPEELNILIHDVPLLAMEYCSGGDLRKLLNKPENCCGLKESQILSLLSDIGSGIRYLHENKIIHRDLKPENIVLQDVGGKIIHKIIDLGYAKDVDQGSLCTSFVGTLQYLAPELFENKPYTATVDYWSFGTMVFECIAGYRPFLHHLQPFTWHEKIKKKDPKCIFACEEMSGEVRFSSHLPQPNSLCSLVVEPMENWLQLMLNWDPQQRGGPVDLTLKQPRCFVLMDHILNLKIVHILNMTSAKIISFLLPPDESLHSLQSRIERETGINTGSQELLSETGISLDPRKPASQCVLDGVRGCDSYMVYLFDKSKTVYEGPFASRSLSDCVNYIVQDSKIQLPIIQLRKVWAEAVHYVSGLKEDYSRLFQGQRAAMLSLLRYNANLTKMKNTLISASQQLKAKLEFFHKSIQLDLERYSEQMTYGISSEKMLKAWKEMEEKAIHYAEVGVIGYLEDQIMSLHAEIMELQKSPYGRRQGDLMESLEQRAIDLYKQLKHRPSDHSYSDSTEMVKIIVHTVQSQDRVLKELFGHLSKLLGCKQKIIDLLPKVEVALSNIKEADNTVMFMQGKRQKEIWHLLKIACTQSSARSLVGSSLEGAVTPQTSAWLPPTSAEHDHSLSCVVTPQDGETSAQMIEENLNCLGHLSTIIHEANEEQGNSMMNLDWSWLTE
The series can be described thus: IKKα. The format is biochemical. The conditions noted are these: for IKKα in vitro kinase inhibition (in words): stated for IKKs. Summed up: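 ADAPTA ADP-detection format. Detection mix added EDTA (stop), europium-labelled anti-ADP antibody and Alexa Fluor 647 ADP tracer; ADP formation was taken from the emission ratio. Where noted, IC50 was predicted from % inhibition at 1 μM test compound, mean of two experiments.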

In series [4] the target is AKT3 (PKB gamma) (Homo sapiens, UniProt Q9Y243). The series is described as follows: AKT3 in vitro kinase assay. It counts as biochemical. A digest of the protocol: as §1
The target in series [5] is AKT2 (PKB beta) (Homo sapiens, UniProt P31751). The series is described as follows: AKT2 in vitro kinase assay. The format is biochemical. Summed up:
as §1

Series [6] is described as follows: in vitro plasma stability. It counts as in vitro ADME.
A short description of series [7]: in vitro microsomal stability. It counts as in vitro ADME.

AKT1 (PKB alpha), sequence (P31749 whole entry): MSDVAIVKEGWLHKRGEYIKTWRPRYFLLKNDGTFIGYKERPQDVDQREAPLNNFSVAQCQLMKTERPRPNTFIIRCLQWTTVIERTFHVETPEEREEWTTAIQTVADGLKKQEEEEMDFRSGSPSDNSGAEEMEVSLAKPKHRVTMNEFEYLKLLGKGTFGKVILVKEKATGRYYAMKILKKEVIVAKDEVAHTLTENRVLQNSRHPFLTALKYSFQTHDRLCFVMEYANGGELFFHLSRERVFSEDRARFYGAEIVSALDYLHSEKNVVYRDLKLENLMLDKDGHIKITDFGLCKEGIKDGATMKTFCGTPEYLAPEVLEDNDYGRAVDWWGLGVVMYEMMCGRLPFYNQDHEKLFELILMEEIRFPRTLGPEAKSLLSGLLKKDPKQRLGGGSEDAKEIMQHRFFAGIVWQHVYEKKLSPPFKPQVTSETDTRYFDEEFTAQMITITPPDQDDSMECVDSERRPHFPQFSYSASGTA
AKT2 (PKB beta), sequence (P31751 whole entry): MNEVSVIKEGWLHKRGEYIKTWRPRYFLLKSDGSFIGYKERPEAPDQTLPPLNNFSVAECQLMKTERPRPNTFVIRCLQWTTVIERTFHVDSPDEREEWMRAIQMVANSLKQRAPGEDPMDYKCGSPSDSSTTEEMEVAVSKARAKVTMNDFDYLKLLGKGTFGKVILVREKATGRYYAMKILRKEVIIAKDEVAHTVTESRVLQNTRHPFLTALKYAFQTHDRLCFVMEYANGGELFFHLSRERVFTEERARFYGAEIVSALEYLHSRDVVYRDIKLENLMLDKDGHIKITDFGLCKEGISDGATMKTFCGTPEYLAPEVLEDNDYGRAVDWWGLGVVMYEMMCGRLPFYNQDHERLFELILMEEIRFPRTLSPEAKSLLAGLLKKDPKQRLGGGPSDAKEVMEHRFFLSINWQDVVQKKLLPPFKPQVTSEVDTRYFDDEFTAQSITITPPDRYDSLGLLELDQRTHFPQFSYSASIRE
AKT3 (PKB gamma), sequence (Q9Y243 whole entry): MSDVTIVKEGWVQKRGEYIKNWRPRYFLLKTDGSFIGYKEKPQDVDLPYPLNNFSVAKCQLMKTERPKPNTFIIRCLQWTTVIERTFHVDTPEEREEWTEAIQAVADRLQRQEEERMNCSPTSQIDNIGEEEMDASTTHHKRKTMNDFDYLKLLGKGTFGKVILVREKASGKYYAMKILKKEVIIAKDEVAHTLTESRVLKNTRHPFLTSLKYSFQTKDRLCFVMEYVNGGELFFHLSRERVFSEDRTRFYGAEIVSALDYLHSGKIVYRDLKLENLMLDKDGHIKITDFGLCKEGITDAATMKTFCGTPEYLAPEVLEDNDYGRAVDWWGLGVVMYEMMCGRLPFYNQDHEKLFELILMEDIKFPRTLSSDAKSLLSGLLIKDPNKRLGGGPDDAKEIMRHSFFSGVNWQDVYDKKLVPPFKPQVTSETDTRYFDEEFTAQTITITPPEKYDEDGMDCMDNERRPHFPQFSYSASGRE

With `Cn1c(=O)c(C(=O)/C=C/c2nc3cc(F)ccc3[nH]2)c(-c2ccccc2)c2cc(Cl)ccc21` [compound 46, (E)-6-chloro-3-(3-(5-fluoro-1H-benzo[d]imidazol-2-yl)acryloyl)-1-methyl-4-phenylquinolin-2(1H)-one], in series [1], the IC50 amounted to 17.2 µM.

On to `O=C(/C=C/c1nc2ccccc2[nH]1)c1c(-c2ccccc2)c2cc(Br)ccc2[nH]c1=O` [compound 44, (E)-3-(3-(1H-benzo[d]imidazol-2-yl)acryloyl)-6-bromo-4-phenylquinolin-2(1H)-one], for which the IC50 in series [2] came to 5.6 µM; in series [3] it was 6.02 µM; in series [1], 4.48 µM; in series [4], 8.85 µM; in series [5] it was 1.72 µM.

For `O=C(/C=C/c1nc2cc(F)c(F)cc2[nH]1)c1c(-c2ccc(F)cc2)c2cc(F)ccc2[nH]c1=O` [compound 48, (E)-3-(3-(5,6-difluoro-1H-benzo[d]imidazol-2-yl)acryloyl)-6-fluoro-4-(4-fluorophenyl)quinolin-2(1H)-one], the IC50 in series [2] was 16 µM; in series [3], 13.1 µM; in series [1], 15.9 µM.

Consider `O=C(CCc1nc2ccccc2[nH]1)c1c(-c2ccccc2)c2cc(Cl)ccc2[nH]c1=O` [compound 59, 3-(3-(1H-benzo[d]imidazol-2-yl)propanoyl)-6-chloro-4-phenylquinolin-2(1H)-one], for which the “IKKβ in vitro kinase inhibition (in words)” value in series [2] is “completely inactive”. For the same molecule, the “IKKα in vitro kinase inhibition (in words)” value in series [3] is “completely inactive”. For the same molecule, in series [1], the “AKT1 in vitro inhibition (in words)” value is “completely inactive”.

As to `CCOc1ccc(-c2c(C(=O)/C=C/c3nc4cc(F)c(F)cc4[nH]3)c(=O)[nH]c3ccc(Cl)cc23)cc1` [compound 53, (E)-6-chloro-3-(3-(5,6-difluoro-1H-benzo[d]imidazol-2-yl)acryloyl)-4-(4-ethoxyphenyl)quinolin-2(1H)-one], in series [1], the IC50 is more than 50 µM.

Consider `Cn1c(/C=C/C(=O)c2c(-c3ccccc3)c3cc(Cl)ccc3[nH]c2=O)nc2ccccc21` [compound 39, (E)-6-chloro-3-(3-(1-methyl-1H-benzo[d]imidazol-2-yl)acryloyl)-4-phenylquinolin-2(1H)-one], for which, in series [1], the “AKT1 in vitro inhibition (in words)” value is “inactive” and the IC50 is more than 100 µM.

For `O=C(/C=C/c1nc2cc(Br)ccc2[nH]1)c1c(-c2ccccc2)c2cc(Cl)ccc2[nH]c1=O` [compound 41, (E)-3-(3-(5-bromo-1H-benzo[d]imidazol-2-yl)acryloyl)-6-chloro-4-phenylquinolin-2(1H)-one], the IC50 in series [1] was found to be 14 µM.

In series [1], `Cc1ccc(-c2c(C(=O)/C=C/c3nc4cc(F)c(F)cc4[nH]3)c(=O)[nH]c3ccc(Cl)cc23)cc1` [compound 50, (E)-6-chloro-3-(3-(5,6-difluoro-1H-benzo[d]imidazol-2-yl)acryloyl)-4-(p-tolyl)quinolin-2(1H)-one] had an IC50 of more than 50 µM.

Consider `O=C(NCc1nc2ccccc2[nH]1)c1c(-c2ccccc2)c2cc(Cl)ccc2[nH]c1=O` [compound 58, N-((1H-benzo[d]imidazol-2-yl)methyl)-6-chloro-2-oxo-4-phenyl-1,2-dihydroquinoline-3-carboxamide], for which, in series [2], the “IKKβ in vitro kinase inhibition (in words)” value is “completely inactive”. Also, in series [3], the “IKKα in vitro kinase inhibition (in words)” value is “completely inactive”. For the same molecule, the “AKT1 in vitro inhibition (in words)” value in series [1] is “completely inactive”.

Regarding `O=C(/C=C/c1nc2cc(F)c(F)cc2[nH]1)c1c(-c2ccc(F)c(F)c2)c2cc(F)ccc2[nH]c1=O` [compound 54, (E)-3-(3-(5,6-difluoro-1H-benzo[d]imidazol-2-yl)acryloyl)-4-(3,4-difluorophenyl)-6-fluoroquinolin-2(1H)-one], the IC50 in series [2] stood at 16.4 µM; in series [3], 7.2 µM; in series [1] it was 44.5 µM.

Turning to `Cc1ccc2[nH]c(=O)c(C(=O)/C=C/c3nc4ccccc4[nH]3)c(-c3ccccc3)c2c1` [compound 45, (E)-3-(3-(1H-benzo[d]imidazol-2-yl)acryloyl)-6-methyl-4-phenylquinolin-2(1H)-one], the IC50 is 7.9 µM in series [2], 29.1 µM in series [3], 6.26 µM in series [1] and 5.53 µM in series [4].

Turning to `O=C(/C=C/c1nc2ccccc2[nH]1)c1c(-c2ccccc2)c2ccccc2[nH]c1=O` [compound 43, (E)-3-(3-(1H-benzo[d]imidazol-2-yl)acryloyl)-4-phenylquinolin-2(1H)-one], the IC50 in series [1] worked out at 5.2 µM.

In series [1], `COc1ccc(-c2c(C(=O)/C=C/c3nc4cc(F)c(F)cc4[nH]3)c(=O)[nH]c3ccc(Cl)cc23)cc1` [compound 52, (E)-6-chloro-3-(3-(5,6-difluoro-1H-benzo[d]imidazol-2-yl)acryloyl)-4-(4-methoxyphenyl)quinolin-2(1H)-one] returned an IC50 of more than 50 µM.

In series [1], `O=C(/C=C/c1nc2cc(F)c(F)cc2[nH]1)c1c(-c2ccc(Cl)cc2)c2cc(Cl)ccc2[nH]c1=O` [compound 51, (E)-6-chloro-4-(4-chlorophenyl)-3-(3-(5,6-difluoro-1H-benzo[d]imidazol-2-yl)acryloyl)quinolin-2(1H)-one] registered an IC50 of more than 50 µM.

Take `O=C(/C=C/c1nc2cc(F)c(F)cc2[nH]1)c1c(-c2ccc(F)c(F)c2)c2cc(Cl)ccc2[nH]c1=O` [compound 55, (E)-6-chloro-3-(3-(5,6-difluoro-1H-benzo[d]imidazol-2-yl)acryloyl)-4-(3,4-difluorophenyl)quinolin-2(1H)-one]: the IC50 is 17.8 µM in series [2], 12.1 µM in series [3] and more than 50 µM in series [1].

Consider `Cc1ccc2[nH]c(/C=C/C(=O)c3c(-c4ccccc4)c4cc(Cl)ccc4[nH]c3=O)nc2c1` [compound 40, (E)-6-chloro-3-(3-(5-methyl-1H-benzo[d]imidazol-2-yl)acryloyl)-4-phenylquinolin-2(1H)-one], for which the IC50 is 9.6 µM in series [2]; 8.03 µM in series [3]; 43.3 µM in series [1]; 8.4 µM in series [4]; 5 µM in series [5].

On to `O=C(/C=C/c1nc2ccccc2[nH]1)c1c(O)nc2ccc(Cl)cc2c1-c1ccccc1` [compound 1, (E)-3-(3-(1H-benzo[d]imidazol-2-yl)acryloyl)-6-chloro-4-phenylquinolin-2(1H)-one], for which the plasma stability result in series [6] is on record as “favorable”. Further, the IC50 turned out to be 2.3 µM in series [2]; 3.85 µM in series [3]; 6.22 µM in series [1]; 10.9 µM in series [4]; 4.24 µM in series [5]. For the same molecule, the microsomal stability result in series [7] is “favorable”.

`O=C(/C=C/c1nc2cc(F)c(F)cc2[nH]1)c1c(-c2ccc(F)cc2)c2cc(Cl)ccc2[nH]c1=O` [compound 49, (E)-6-chloro-3-(3-(5,6-difluoro-1H-benzo[d]imidazol-2-yl)acryloyl)-4-(4-fluorophenyl)quinolin-2(1H)-one]: the results for the concentration for half-maximal inhibition (IC50) in series [2], in series [3] and in series [1] were 15.4 µM, 7.12 µM and 30.4 µM, respectively.

For orientation: IC50 means the concentration needed to halve the response being measured. Low values mean greater potency, high ones weaker potency.
